What was measured:
Type in all cases: organism-based
[1] = biological target: T1, Angiotensin-converting enzyme (Rattus norvegicus) (UniProt P47820); assay: Compound was tested for plasma inhibition of Angiotensin I converting enzyme activity in the conscious rat. Expressed as Inhibition of AI pressor response at 6 hr at a dose of 12.4 mg/kg po; design: dose 12.4 mg/kg
T1 sequence (whole entry): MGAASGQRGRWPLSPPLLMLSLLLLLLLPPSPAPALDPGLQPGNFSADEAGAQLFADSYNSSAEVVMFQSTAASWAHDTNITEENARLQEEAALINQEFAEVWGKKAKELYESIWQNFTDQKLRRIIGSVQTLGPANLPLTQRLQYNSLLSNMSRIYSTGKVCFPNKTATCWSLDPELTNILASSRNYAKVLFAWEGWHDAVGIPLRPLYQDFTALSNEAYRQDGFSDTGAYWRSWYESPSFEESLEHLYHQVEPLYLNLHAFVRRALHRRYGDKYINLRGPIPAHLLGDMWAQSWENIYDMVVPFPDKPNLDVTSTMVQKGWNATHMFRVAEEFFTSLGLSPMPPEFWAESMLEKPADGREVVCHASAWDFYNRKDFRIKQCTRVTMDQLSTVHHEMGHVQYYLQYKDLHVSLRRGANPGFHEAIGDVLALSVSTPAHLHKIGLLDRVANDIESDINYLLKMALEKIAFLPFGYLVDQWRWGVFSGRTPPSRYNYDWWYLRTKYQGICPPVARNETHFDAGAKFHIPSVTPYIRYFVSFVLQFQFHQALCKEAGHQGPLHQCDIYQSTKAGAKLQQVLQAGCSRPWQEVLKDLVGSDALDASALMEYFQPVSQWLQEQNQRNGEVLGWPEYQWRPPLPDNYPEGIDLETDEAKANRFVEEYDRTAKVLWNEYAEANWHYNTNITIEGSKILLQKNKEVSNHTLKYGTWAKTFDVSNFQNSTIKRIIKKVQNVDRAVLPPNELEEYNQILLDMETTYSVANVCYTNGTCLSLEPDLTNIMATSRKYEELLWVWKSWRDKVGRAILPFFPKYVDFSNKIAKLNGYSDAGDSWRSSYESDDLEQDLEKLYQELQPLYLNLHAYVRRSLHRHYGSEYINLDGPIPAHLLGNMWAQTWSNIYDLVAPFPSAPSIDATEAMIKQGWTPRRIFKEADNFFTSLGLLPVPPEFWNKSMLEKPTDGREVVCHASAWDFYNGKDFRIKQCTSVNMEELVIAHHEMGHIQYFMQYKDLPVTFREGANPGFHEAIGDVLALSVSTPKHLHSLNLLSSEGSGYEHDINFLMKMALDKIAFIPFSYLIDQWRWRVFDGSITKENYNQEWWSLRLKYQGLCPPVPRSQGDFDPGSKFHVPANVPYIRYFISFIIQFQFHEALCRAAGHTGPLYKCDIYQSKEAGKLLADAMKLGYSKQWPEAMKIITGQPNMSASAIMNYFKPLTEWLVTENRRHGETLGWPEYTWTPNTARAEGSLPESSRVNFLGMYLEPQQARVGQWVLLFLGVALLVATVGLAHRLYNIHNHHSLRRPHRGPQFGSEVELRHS
Method in brief: (§1)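 Male conscious normotensive Sprague-Dawley rats (275-390 g), prepared under methohexital sodium (75 mg/kg ip) with femoral arterial and venous catheters. The next day, pressor responses to three angiotensin-I challenges (300 ng/kg iv) were recorded. Compound was then given orally and angiotensin-I challenges were repeated at set times. Percent inhibition is relative to the mean of the three baseline responses.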

[2] = biological target: T1, Angiotensin-converting enzyme (Rattus norvegicus); assay: Compound was tested for plasma inhibition of Angiotensin I converting enzyme activity in the conscious rat. Expressed as Inhibition of AI pressor response at 4 hr at a dose of 12.4 mg/kg po; design: dose 12.4 mg/kg
Method in brief: (§2)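 Male conscious normotensive Sprague-Dawley rats (275-390 g), given femoral arterial and venous catheters under methohexital sodium (75 mg/kg ip) anesthesia. Next day, pressor responses to three angiotensin-I challenges (300 ng/kg iv) recorded by direct arterial pressure. Compound then dosed orally, and AI challenge repeated at set times. Each post-dose response compared with the mean of the three baseline responses, giving % inhibition.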

[3] = biological target: T1, Angiotensin-converting enzyme (Rattus norvegicus); assay: Compound was tested for plasma inhibition of ACE activity in the conscious rat. Expressed as Inhibition of AI pressor response at 1 hr at a dose of 12.4 mg/kg po; design: dose 12.4 mg/kg; method in brief: as §2
[4] = biological target: T1, Angiotensin-converting enzyme (Rattus norvegicus); assay: Compound was tested for plasma inhibition of Angiotensin I converting enzyme activity in the conscious rat. Expressed as Inhibition of AI pressor response at 2 hr at a dose of 12.4 mg/kg po; design: dose 12.4 mg/kg; method in brief: as §2
[5] = biological target: T1, Angiotensin-converting enzyme (Rattus norvegicus); assay: Compound was tested for plasma inhibition of Angiotensin I converting enzyme activity in the conscious rat. Expressed as Inhibition of AI pressor response at 1 hr at a dose of 13 mg/kg po; design: dose 13 mg/kg
Method in brief: (§3)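 Male conscious normotensive Sprague-Dawley rats (275-390 g), fitted under methohexital (75 mg/kg ip) with femoral arterial and venous catheters for direct blood pressure. Next day, pressor responses to three angiotensin-I challenges (300 ng/kg iv) were recorded. Compound was then given po and AI challenge repeated at scheduled times. Each post-dose response was compared with the mean of the three initial responses.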

[6] = biological target: T1, Angiotensin-converting enzyme (Rattus norvegicus); assay: Compound was tested for plasma inhibition of Angiotensin I converting enzyme activity in the conscious rat. Expressed as Inhibition of AI pressor response at 2 hr at a dose of 13 mg/kg po; design: dose 13 mg/kg; method in brief: as §3
[7] = biological target: T1, Angiotensin-converting enzyme (Rattus norvegicus); assay: Compound was tested for plasma inhibition of Angiotensin I converting enzyme activity in the conscious rat. Expressed as Inhibition of AI pressor response at 4 hr at a dose of 13 mg/kg po; design: dose 13 mg/kg; method in brief: as §3
[8] = biological target: T1, Angiotensin-converting enzyme (Rattus norvegicus); assay: Compound was tested for plasma inhibition of Angiotensin I converting enzyme activity in the conscious rat. Expressed as Inhibition of AI pressor response at 6 hr at a dose of 13 mg/kg po; design: dose 13 mg/kg; method in brief: as §3
[9] = biological target: T1, Angiotensin-converting enzyme (Rattus norvegicus); assay: Compound was tested for plasma inhibition of Angiotensin I converting enzymeb activity in the conscious rat. Expressed as Inhibition of AI pressor response at 4 hr at a dose of 12.8 mg/kg po; design: dose 12.8 mg/kg; method in brief: as §1
[10] = biological target: T1, Angiotensin-converting enzyme (Rattus norvegicus); assay: Compound was tested for plasma inhibition of Angiotensin I converting enzyme activity in the conscious rat. Expressed as Inhibition of AI pressor response at 1 hr at a dose of 12.8 mg/kg po; design: dose 12.8 mg/kg; method in brief: as §2
[11] = biological target: T1, Angiotensin-converting enzyme (Rattus norvegicus); assay: Compound was tested for plasma inhibition of Angiotensin I converting enzyme activity in the conscious rat. Expressed as Inhibition of AI pressor response at 6 hr at a dose of 12.8 mg/kg po; design: dose 12.8 mg/kg; method in brief: as §1
[12] = biological target: T1, Angiotensin-converting enzyme (Rattus norvegicus); assay: Compound was tested for plasma inhibition of Angiotensin I converting enzyme activity in the conscious rat. Expressed as Inhibition of AI pressor response at 2 hr at a dose of 12.8 mg/kg po; design: dose 12.8 mg/kg; method in brief: as §2
[13] = biological target: T1, Angiotensin-converting enzyme (Rattus norvegicus); assay: Compound was tested for plasma inhibition of Angiotensin I converting enzyme activity in the conscious rat. Expressed as Inhibition of AI pressor response at 6 hr at a dose of 12.3 mg/kg po; design: dose 12.3 mg/kg; method in brief: as §1
[14] = biological target: T1, Angiotensin-converting enzyme (Rattus norvegicus); assay: Compound was tested for plasma inhibition of Angiotensin I converting enzyme activity in the conscious rat. Expressed as Inhibition of AI pressor response at 1 hr at a dose of 12.3 mg/kg po; design: dose 12.3 mg/kg; method in brief: as §2
[15] = biological target: T1, Angiotensin-converting enzyme (Rattus norvegicus); assay: Compound was tested for plasma inhibition of Angiotensin I converting enzyme activity in the conscious rat. Expressed as Inhibition of AI pressor response at 2 hr at a dose of 12.3 mg/kg po; design: dose 12.3 mg/kg; method in brief: as §2
[16] = biological target: T1, Angiotensin-converting enzyme (Rattus norvegicus); assay: Compound was tested for plasma inhibition of Angiotensin I converting enzyme activity in the conscious rat. Expressed as Inhibition of AI pressor response at 4 hr at a dose of 12.3 mg/kg po; design: dose 12.3 mg/kg; method in brief: as §2
[17] = biological target: T1, Angiotensin-converting enzyme (Rattus norvegicus); assay: Compound was tested for plasma inhibition of Angiotensin I converting enzyme activity in the conscious rat. Expressed as Inhibition of AI pressor response at 6 hr at a dose of 13.3 mg/kg po; design: dose 13.3 mg/kg; method in brief: as §1
[18] = biological target: T1, Angiotensin-converting enzyme (Rattus norvegicus); assay: Compound was tested for plasma inhibition of Angiotensin I converting enzyme activity in the conscious rat. Expressed as Inhibition of AI pressor response at 1 hr at a dose of 13.3 mg/kg po; design: dose 13.3 mg/kg; method in brief: as §2
[19] = biological target: T1, Angiotensin-converting enzyme (Rattus norvegicus); assay: Compound was tested for plasma inhibition of Angiotensin I converting enzyme activity in the conscious rat. Expressed as Inhibition of AI pressor response at 4 hr at a dose of 13.3 mg/kg po; design: dose 13.3 mg/kg; method in brief: as §1
[20] = biological target: T1, Angiotensin-converting enzyme (Rattus norvegicus); assay: Compound was tested for plasma inhibition of Angiotensin I converting enzyme activity in the conscious rat. Expressed as Inhibition of AI pressor response at 2 hr at a dose of 13.3 mg/kg po; design: dose 13.3 mg/kg; method in brief: as §2

`CCOC(=O)[C@H](Cc1ccc(OCC)cc1)NC(=O)C1(NC(=O)[C@H](SC(C)=O)C(C)C)CCCC1` was tested, and the inhibition [1] was 70%, the inhibition [2] was 73% and the inhibition [3] was 88%. For the same molecule, the inhibition [4] was 76%.
`CCOC(=O)[C@H](Cc1ccc(O)cc1)NC(=O)C1(NC(=O)[C@H](SC(=O)C2CCCC2)C(C)C)CCCC1` gave an inhibition [5] of 34%, an inhibition [6] of 33% and an inhibition [7] of 55%. For the same molecule, the inhibition [8] was 38%.
`CCCCOC(=O)[C@H](Cc1ccc(O)cc1)NC(=O)C1(NC(=O)[C@H](SC(=O)CC)C(C)C)CCCC1` was tested, and the inhibition [9] was 56%, the inhibition [10] was 47% and the inhibition [11] was 39%. The inhibition [12] was 71%.
For `CCCOc1ccc(C[C@H](NC(=O)C2(NC(=O)[C@H](SC(C)=O)C(C)C)CCCC2)C(=O)OCC)cc1`, the inhibition [13] was 68%, the inhibition [14] was 90% and the inhibition [15] was 80%. The inhibition [16] was 72%.
Work on `CCOC(=O)[C@H](Cc1ccc(O)cc1)NC(=O)C1(NC(=O)[C@H](SC(=O)c2ccccn2)C(C)C)CCCC1` yielded an inhibition [17] of 12%, an inhibition [18] of 10% and an inhibition [19] of 8%. The inhibition [20] was 11%.

Reference: ChEMBL document CHEMBL1129264, “Mercaptoacyl dipeptides as orally active dual inhibitors of angiotensin-converting enzyme and neutral endopeptidase” (1996)
